Laboratory results reported in ChEMBL document CHEMBL1671647, “In vitro activity of LK-157, a novel tricyclic carbapenem as broad-spectrum {beta}-lactamase inhibitor” (Antimicrob Agents Chemother, 2009).
Converted amounts (≈) assume the structure as drawn.

Legend:
[1] = Inhibition of Enterobacter cloacae Beta-lactamase AmpC
Outline: (§1)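 Purified β-lactamase (final 0.25 μg/ml) was preincubated with inhibitor for 10 min at 37°C in […] phosphate, pH 7, with 10% DMSO final. Prewarmed nitrocefin was then added (final […] as printed). A490 was read every 30 s for 10 min at 37°C to give initial rates. IC50 was fitted by sigmoidal nonlinear regression, from at least two independent experiments, with 95% CI.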

[2] = Inhibition of Klebsiella pneumoniae Beta-lactamase SHV-1; outline: as §1
[3] = Inhibition of Beta-lactamase TEM-1; outline: as §1
[4] = tested on: Enterobacter cloacae; test: Antibacterial activity against Enterobacter cloacae by broth microdilution method; format: functional
Outline: (§2)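 Broth microdilution MICs per CLSI against clinical and ATCC isolates; stocks in distilled water, diluted with water or Mueller-Hinton broth, drug weights corrected for salt forms. Twofold series from 256 to 0.125 μg/ml or 25.6 to 0.0125 μg/ml. Inoculum 5 × 10^5 CFU/ml (final) by direct colony suspension. β-Lactamase inhibitors, when combined with a β-lactam, held constant at 4 μg/ml.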

[5] = tested on: Enterococcus sp.; test: Antibacterial activity against Enterococcus sp. by broth microdilution method; format: functional; outline: as §2
[6] = tested on: Moraxella catarrhalis; test: Antibacterial activity against Moraxella catarrhalis by broth microdilution method; format: functional; outline: as §2
[7] = tested on: Citrobacter freundii; test: Antibacterial activity against Citrobacter freundii by broth microdilution method; format: functional; outline: as §2
[8] = tested on: Escherichia coli; test: Antibacterial activity against Escherichia coli by broth microdilution method; format: functional; outline: as §2
[9] = tested on: Staphylococcus aureus; test: Antibacterial activity against methicillin-resistant Staphylococcus aureus by broth microdilution method; format: functional
Outline: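 CLSI broth microdilution MIC against clinical isolates. In β-lactam combinations the inhibitor was held constant at 4 μg/ml. Inoculum was prepared by direct colony suspension, final 5 × 10^5 CFU/ml.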

[10] = tested on: Klebsiella sp.; test: Antibacterial activity against Klebsiella sp. by broth microdilution method; format: functional; outline: as §2
[11] = tested on: Staphylococcus aureus; test: Antibacterial activity against methicillin-susceptible Staphylococcus aureus by broth microdilution method; format: functional; outline: as §2
[12] = tested on: Pseudomonas aeruginosa; test: Antibacterial activity against Pseudomonas aeruginosa by broth microdilution method; format: functional; outline: as §2

| Structure (SMILES) | IC50 [1] [nM] | IC50 [2] [nM] | IC50 [3] [nM] | MIC [4] [µg/mL] | MIC50 [4] [µg/mL] | MIC90 [4] [µg/mL] | MIC [5] [µg/mL] | MIC50 [6] [µg/mL] | MIC90 [6] [µg/mL] | MIC [7] [µg/mL] | MIC [8] [µg/mL] | MIC50 [8] [µg/mL] | MIC90 [8] [µg/mL] | MIC50 [9] [µg/mL] | MIC90 [9] [µg/mL] | MIC [10] [µg/mL] | MIC50 [10] [µg/mL] | MIC90 [10] [µg/mL] | MIC [11] [µg/mL] | MIC [12] [µg/mL] |
| --- | --- | --- | --- | --- | --- | --- | --- | --- | --- | --- | --- | --- | --- | --- | --- | --- | --- | --- | --- | --- |
| CC1(C)[C@H](C(=O)O)N2C(=O)C[C@H]2S1(=O)=O [SULBACTAM] | 11900 | 3960 | 1060 | – | – | – | – | – | – | – | – | – | – | – | – | – | – | – | – | – |
| C/C=C1/C(=O)N2C(C(=O)O)=C3[C@@H](OC)CCC[C@@H]3[C@H]12 | 62 | 151 | 55 | > 25.6 | > 25.6 | > 25.6 | > 25.6 | 0.8 (≈ 3.04 µM) | 0.8 (≈ 3.04 µM) | > 25.6 | > 25.6 | > 25.6 | > 25.6 | > 256 | > 256 | 6.4 (≈ 24.3 µM) | > 25.6 | > 25.6 | 0.8 (≈ 3.04 µM) | > 25.6 |
| C[C@]1(Cn2ccnn2)[C@H](C(=O)O)N2C(=O)C[C@H]2S1(=O)=O [TAZOBACTAM] | 1760 | – | 14 | – | – | – | – | – | – | – | – | – | – | – | – | – | – | – | – | – |
| O=C(O)[C@H]1/C(=C/CO)O[C@@H]2CC(=O)N21 [CLAVULANIC ACID] | 136000 | 28 | 30 | – | – | – | – | – | – | – | – | – | – | – | – | – | – | – | – | – |
